Screening data as filed in PubChem BioAssay.
Most compounds without a hit are left out; they make up all but 2% or so of the library.
CHRM5 PAM: positive allosteric modulators of human muscarinic M5 receptor; P08912; CHO-K1 hM5, Fluo-8 calcium, ACh EC20 PAM; 0% = ACh EC20, 100% = ACh EC100; activation, % at 3 µM; hit rate 0.3% among 360,000; AID 624038;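 active means activation above the run cutoff, the mean activation of all test compounds plus 3 SD, cut at about 18% in these data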
Target sequence (P08912 whole entry, looked up): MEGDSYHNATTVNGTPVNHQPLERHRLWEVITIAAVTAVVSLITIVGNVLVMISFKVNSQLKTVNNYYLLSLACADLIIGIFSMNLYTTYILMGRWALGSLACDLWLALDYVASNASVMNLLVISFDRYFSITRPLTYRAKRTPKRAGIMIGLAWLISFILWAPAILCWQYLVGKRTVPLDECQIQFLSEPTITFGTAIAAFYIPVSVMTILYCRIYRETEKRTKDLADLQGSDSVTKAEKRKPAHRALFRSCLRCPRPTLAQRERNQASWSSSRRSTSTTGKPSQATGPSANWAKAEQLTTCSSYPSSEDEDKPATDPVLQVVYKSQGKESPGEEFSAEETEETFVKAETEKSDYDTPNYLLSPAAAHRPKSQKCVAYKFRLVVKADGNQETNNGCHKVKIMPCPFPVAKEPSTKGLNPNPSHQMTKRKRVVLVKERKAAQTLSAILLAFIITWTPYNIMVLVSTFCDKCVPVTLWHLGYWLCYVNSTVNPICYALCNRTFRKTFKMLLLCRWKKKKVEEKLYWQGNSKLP
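Assay system: CHO-K1 hM5 cells / Incubation: Fluo-8 loading 80 min at 37 °C plus 30 min room temperature / Technique: Fluo-8 calcium dye fluorescence, kinetic read / Repeats: single replicate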
CHRM1 PAM: positive allosteric modulators of human M1 muscarinic receptor; P11229; CHO-K1 hM1, Fluo-8 calcium fluorescence, ACh EC20; 0% = ACh EC20, 100% = maximal ACh; activation, % at 3 µM; hit rate 0.088% among 360,000; in the data active means activation above about 19%, passing the limit was not always enough
CHRM5 antagonist: blocks acetylcholine activation of human M5 receptor | CHO-hM5 cells, Fluo-8 calcium fluorescence, ACh EC80 | inhibition, % at 3 µM | hit rate 0.59% among 360,000;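 active means inhibition above a per-plate cutoff, the mean of that plate's test compounds plus 3 SD, cut at about 27% in these data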
M1 antag: antagonists of human M1 muscarinic receptor; P11229; CHO-K1 hM1, Fluo-8 calcium fluorescence, ACh EC80 antagonist; inhibition, % at 3 µM; hit rate 1.3% among 360,000;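 active means percent inhibition above its own plate's cutoff, namely the mean of that plate's compound wells plus 3 SD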;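 further: peak over basal fluorescence ratio during 140 s after agonist addition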
M1 ag: agonists of human M1 muscarinic receptor | hit rate 0.33% among 360,000 | CHO-K1 hM1, Fluo-8 calcium fluorescence, agonist mode; 0% DMSO, 100% acetylcholine EC100 | activation, % at 3 µM | P11229;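 active means activation above the run's mean compound activation plus 3 SD, cut at about 16% in these data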;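 further: peak over basal fluorescence ratio within a 140 s kinetic read after compound addition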
CHRM5 agonist: CHRM5 agonism in calcium assay; activation, % at 3 µM; CHO-K1 hM5 cells, Fluo-8 calcium fluorescence; 0% DMSO wells, 100% maximal acetylcholine response; P08912; hit rate 0.19% among 360,000; AID 624037;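 active means activation above the run's mean over test compounds plus 3 SD, cut at about 23% in these data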;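 further: signal is peak over basal fluorescence ratio across the kinetic read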
Numbers stand for hits.

Cc1cc(SCCC(=O)O)nc2c(C)cccc12 was read as CHRM5 PAM 33.1, CHRM1 PAM inactive, CHRM5 antagonist inactive, M1 antag inactive, M1 ag inactive and CHRM5 agonist inactive.
Screening CC1c2cc3c(cc2CCN1C(=O)c1ccc(C(F)(F)F)cc1)OCCCO3 (stereo not given) returned CHRM5 PAM inactive, CHRM1 PAM inactive, CHRM5 antagonist inactive, M1 antag 34, M1 ag inactive and CHRM5 agonist inactive.
N#C/C(=C\c1cccn1S(=O)(=O)c1ccccc1)S(=O)(=O)c1ccc(F)cc1 was read as CHRM5 PAM inactive, CHRM1 PAM inactive, CHRM5 antagonist inactive, M1 antag inactive, M1 ag inactive and CHRM5 agonist inactive.
For CC1(C(=O)O)CCCN(C(=O)c2ccc(F)cc2Cl)C1 (stereo not given) the results were CHRM5 PAM inactive, CHRM1 PAM inactive, CHRM5 antagonist inactive, M1 antag inactive, M1 ag inactive and CHRM5 agonist inactive.
`CCn1c(=O)c(C(=O)NNC(=O)c2ccccc2Cl)c(O)c2ccccc21` gave CHRM5 PAM inactive, CHRM1 PAM inactive, CHRM5 antagonist inactive, M1 antag inactive, M1 ag 18 and CHRM5 agonist inactive.
`CCOc1ccc(NC(=O)CCC(=O)NNC(=O)COc2ccc(C)cc2)cc1` gave CHRM5 PAM inactive, CHRM1 PAM inactive, CHRM5 antagonist 30.1, M1 antag inactive, M1 ag inactive and CHRM5 agonist inactive.
For Cc1cccc(C)c1NC(=O)CN1CCN(C(=O)c2cc(C3CC3)nn2-c2ccccc2)CC1 the results were CHRM5 PAM inactive, CHRM1 PAM inactive, CHRM5 antagonist inactive, M1 antag inactive, M1 ag inactive and CHRM5 agonist inactive.
For O=C(Nc1ccc(N2CCN(C(=O)c3ccco3)CC2)c(Cl)c1)c1cc2ccccc2o1 the results were CHRM5 PAM inactive, CHRM1 PAM inactive, CHRM5 antagonist 30, M1 antag 37, M1 ag inactive and CHRM5 agonist inactive.
For COC(=O)c1ccc(CSc2nc3ccccc3c(=O)n2Cc2ccco2)o1 the results were CHRM5 PAM inactive, CHRM1 PAM inactive, CHRM5 antagonist inactive, M1 antag 36, M1 ag inactive and CHRM5 agonist inactive.
Screening Cc1cc(C[n+]2ncsc2N)c2ncccc2c1 returned CHRM5 PAM inactive, CHRM1 PAM inactive, CHRM5 antagonist inactive, M1 antag inactive, M1 ag inactive and CHRM5 agonist inactive.
Screening COC(=O)c1ccc(CN2CCCC(CCC(=O)NCc3ccc(C)o3)C2)cc1 (stereo not given) returned CHRM5 PAM inactive, CHRM1 PAM inactive, CHRM5 antagonist inactive, M1 antag 87, M1 ag 53 and CHRM5 agonist inactive.
For COC(=O)c1ccc(CN2CCCC(C(=O)c3cc(F)ccc3OC)C2)cc1 (stereo not given) the results were CHRM5 PAM inactive, CHRM1 PAM inactive, CHRM5 antagonist inactive, M1 antag inactive, M1 ag inactive and CHRM5 agonist inactive.
O=S(=O)(Nc1ncn[nH]1)c1ccc2ccccc2c1 was read as CHRM5 PAM inactive, CHRM1 PAM inactive, CHRM5 antagonist inactive, M1 antag inactive, M1 ag inactive and CHRM5 agonist inactive.
`Cc1ccc(N2CCN(CCc3nc4cc(NC(=O)c5ccco5)ccc4n3C)CC2)cc1` gave CHRM5 PAM inactive, CHRM1 PAM inactive, CHRM5 antagonist inactive, M1 antag 25.1, M1 ag inactive and CHRM5 agonist inactive.
`COc1cccc(C2=NN(C(=O)C3CC3)C(O)(C(F)(F)F)C2)c1` (stereo not given) gave CHRM5 PAM inactive, CHRM1 PAM inactive, CHRM5 antagonist inactive, M1 antag inactive, M1 ag inactive and CHRM5 agonist inactive.
`CCCN(C(=O)c1cccc(S(=O)(=O)N2CCN(Cc3ccccc3)CC2)c1)C1CCS(=O)(=O)C1` (stereo not given) gave CHRM5 PAM inactive, CHRM1 PAM inactive, CHRM5 antagonist inactive, M1 antag inactive, M1 ag inactive and CHRM5 agonist inactive.
Cc1c(C)n(CC(O)CSc2ccccc2)c2ccccc12 (stereo not given) was read as CHRM5 PAM inactive, CHRM5 antagonist inactive and CHRM5 agonist inactive.
`COc1cc(/C=C2\SC(=S)N(Nc3ncc(C(F)(F)F)cc3Cl)C2=O)ccc1O` gave CHRM5 PAM inactive, CHRM1 PAM inactive, CHRM5 antagonist inactive, M1 antag 30, M1 ag inactive and CHRM5 agonist inactive.
CCc1nc2ccc(C(=O)NCCc3c[nH]c4ccccc34)cn2c1N(C)Cc1nccn1C was read as CHRM5 PAM inactive, CHRM1 PAM inactive, CHRM5 antagonist inactive, M1 antag inactive, M1 ag inactive and CHRM5 agonist inactive.
COC(=O)c1ccc(CN2CCN(Cc3ccc(F)cc3)C(CCO)C2)cc1 (stereo not given) was read as CHRM5 PAM inactive, CHRM1 PAM inactive, CHRM5 antagonist inactive, M1 antag inactive, M1 ag inactive and CHRM5 agonist inactive.
Screening COc1ccc(CCN2CC(C(=O)NCc3cc(C)on3)CCC2=O)cc1 (stereo not given) returned CHRM5 PAM inactive, CHRM1 PAM inactive, CHRM5 antagonist inactive, M1 antag inactive, M1 ag inactive and CHRM5 agonist inactive.
For CN(C)c1nccc(N(Cc2ccccc2)Cc2ccccc2)c1C#N the results were CHRM5 PAM inactive, CHRM1 PAM inactive, CHRM5 antagonist inactive, M1 antag 55, M1 ag inactive and CHRM5 agonist inactive.
Screening C/C=C/c1cccc(-c2nc(C(=O)N3CCOCC3)cc3c2[C@@H](CCO)N(C(=O)NC(C)C)C3)c1 returned CHRM5 PAM inactive, CHRM5 antagonist inactive and CHRM5 agonist inactive.
`CCCCCCCCCCOC(=O)Cn1c(COc2ccccc2)[n+](C)c2ccccc21` gave CHRM5 PAM inactive, CHRM1 PAM inactive, CHRM5 antagonist 33, M1 antag 70, M1 ag inactive and CHRM5 agonist inactive.
For CC1=C(SCc2ccccc2)C(=O)c2ccccc2C1=O the results were CHRM5 PAM inactive, CHRM1 PAM inactive, CHRM5 antagonist inactive, M1 antag inactive, M1 ag inactive and CHRM5 agonist inactive.
`CCCCCC[N+](C)(C)CC/C=C1/c2ccccc2Sc2ccc(Cl)cc21` gave CHRM5 PAM inactive, CHRM1 PAM inactive, CHRM5 antagonist 98.6, M1 antag 98.8, M1 ag inactive and CHRM5 agonist inactive.
Screening Cc1cc(SCC(=O)N2CCCC2=O)nc2c(C)cccc12 returned CHRM5 PAM inactive, CHRM1 PAM inactive, CHRM5 antagonist inactive, M1 antag inactive, M1 ag inactive and CHRM5 agonist inactive.
Screening CC(=O)Nc1ccc(NC(=O)C(C)OC(=O)/C(C#N)=C/c2ccc(N(C)C)cc2)cc1 (stereo not given) returned CHRM5 PAM inactive, CHRM1 PAM inactive, CHRM5 antagonist 61, M1 antag 28, M1 ag inactive and CHRM5 agonist inactive.
